T cruzi inh – inhibitors of intracellular T. cruzi growth, primary screen, luminescence, NIH3T3 host cells | AID 1885, 2009 | T. cruzi beta-gal in NIH3T3, 90 h | inhibition, % (concentration not given with the values) | 300,000 compounds, 1.4% hits;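 active = mean inhibition across valid replicates above about 55%, limit read from the data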;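 also: signal also drops with host cell toxicity which is not excluded here; 0% = plate median of DMSO wells and 100% = zero luminescence signal; higher percent means less beta-gal luminescence so fewer parasites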
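System: mouse NIH/3T3 fibroblasts infected with β-gal-expressing T. cruzi Tulahuen C4 / Input: NIH/3T3 cells, 5,000 per well / Buffer or medium: Low-serum DMEM with 2% FBS / Probe or stimulus: 5000 reporter trypomastigotes per well / Schedule: ≥90 h infection period, 3 h prior cell attachment / Measured by: GalScreen luminescence, 60 min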
HSF1 inh – HSF1 inhibitors in luciferase reporter cells, primary screen, cell-based, NIH3T3, luminescence; activity change, negative = inhibition, % at 7.5 µM (by protocol); 300,000 compounds, 0.77% hits; NIH3T3-HGL HSE-luciferase, MG132-induced, luminescence 8 h; hits give low values;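 active = more than half of replicate wells show activity change below -50%, luminescence cut by over half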;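 also: luciferase reports HSF-1 transcriptional activity via heat shock element; 0% = median of DMSO wells and -100% = zero luminescence signal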
HSF1 activator – HSF-1 activators, primary screen, NIH3T3-HGL cells, MG132 stress, luminescence, single point; 300,000 compounds, 1.7% hits; NIH3T3-HGL HSF-1 luciferase reporter, 8 h; 100% = twice DMSO control signal; AID 504408, 2011; activation, % at 9 µM;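 active = mean replicate activation of at least 50% with a set share of replicates each reaching 50%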;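 also: 0% = median of the neutral control wells and 100% = twice that signal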
L major viab – Leishmania major promastigote growth inhibition, primary screen | Leishmania major promastigotes, resazurin fluorescence viability | inhibition, % at 10 µM | 200,000 compounds, 9% hits; in the data active = inhibition above about 50%;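 also: promastigotes grown with compound for 44 hours at 28 °C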
Hsp70 act – Hsp70 transcriptional activators, primary screen, cell-based, HeLa, Hsp70 promoter luciferase, luminescence, 10 µM | HeLa Hsp70 promoter luciferase reporter; scaled: vehicle 0, proteasome-inhibitor control 100% | activation, % at 10 µM | 200,000 compounds, 0.04% hits;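 active = activation above the mean across all tested compounds plus 3 SD, cutoff set per campaign, cut at about 5.5% in these data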;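 also: 100% = MG132 at 30 µM as the positive control and 0% = DMSO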
* = called active by the depositor. This excerpt belongs to a sample that is enriched for hits.

`COc1cc(C(=O)NCCC(=O)N2CCC3(CC2)NCCc2[nH]cnc23)cc(OC)c1OC` gave T cruzi inh -1.5, HSF1 inh -6.2 and HSF1 activator -3.5.
For CN(C)CCN(C(=O)c1ccc(S(=O)(=O)N(C)C)cc1)c1nc2cc3c(cc2s1)OCCO3 the results were T cruzi inh 60.7*, HSF1 inh 5.4, HSF1 activator 9.4, L major viab -1.6 and Hsp70 act 0.2.
Cc1cc(NC(=O)c2cccnc2)ccc1Br was read as T cruzi inh -3.9, HSF1 inh 16.0 and HSF1 activator 30.7.
Screening CC1=CC(=C(C#N)C#N)C=C(C)N1CCC(C)C returned T cruzi inh 7.4, HSF1 inh -4.9, HSF1 activator 2.1, L major viab -1.4 and Hsp70 act -0.1.
Screening O=C(Cc1ccccc1)NNc1ccc2ccccc2c1 returned T cruzi inh 8.8, HSF1 inh -63.2*, HSF1 activator -67.2, L major viab 96.1* and Hsp70 act 0.1.
For c1ccc(Nc2cccc3c(Nc4ccccc4)cccc23)cc1 the results were T cruzi inh 56.1*, HSF1 inh 18.2 and HSF1 activator 24.4.
For C/C(Cc1ccccc1)=N\NC(=O)CNC(=O)Cc1ccc(Cl)cc1 the results were T cruzi inh -32.1, HSF1 inh -53.3* and HSF1 activator -62.7.
O=C(CCC1CCCN(C(=O)c2ccc3cc[nH]c3c2)C1)NCc1ccc(F)c(F)c1 (stereo not given) was read as T cruzi inh 6.2, HSF1 inh 23.7, HSF1 activator 57.5*, L major viab -4.7 and Hsp70 act -0.3.
`CC(C)=CCC/C(C)=C/CCC(C)NCCN1CCNCC1` (stereo not given) gave T cruzi inh 19.9, HSF1 inh -6.0, HSF1 activator -3.7, L major viab 100.5* and Hsp70 act -0.1.
For O=c1c2[nH]c3ccccc3c2ncn1CCC1=CCCCC1 the results were T cruzi inh 10.3, HSF1 inh 23.7, HSF1 activator 32.0, L major viab 4.2 and Hsp70 act -0.1.
CCCNC(=O)c1c(CSc2ccc(Cl)cc2)noc1C(=O)NCc1ccccc1 was read as T cruzi inh 27.1, HSF1 inh 24.5 and HSF1 activator 54.4*.
NCC(=O)Nc1ccc(Cl)cc1C(=O)c1ccc[nH]1 was read as T cruzi inh 2.6, HSF1 inh 10.5 and HSF1 activator 8.5.
Cc1ccc(C(O)(c2ccccc2)c2ccccc2C(C)N(C)C)c(C)c1 (stereo not given) was read as T cruzi inh 21.9, HSF1 inh 9.3, HSF1 activator 22.4, L major viab 100.2* and Hsp70 act -0.2.
Screening CC1CCCN(C(=O)C2CCN(CC3CC=CCC3)CC2)C1 (stereo not given) returned T cruzi inh -2.5, HSF1 inh -3.1, HSF1 activator 8.1, L major viab 94.3* and Hsp70 act -0.3.
`N#Cc1cc(C(=O)c2ccccc2O)cn(-c2ccc(Cl)cc2)c1=O` gave T cruzi inh 2.7, HSF1 inh -1.3, HSF1 activator 8.4, L major viab 13.2 and Hsp70 act 0.0.
For CC1CCN(CCCNC(=O)c2ccc(Cn3c(=S)[nH]c4ccc(Br)cc4c3=O)cc2)CC1 the results were T cruzi inh -0.8, HSF1 inh -8.4, HSF1 activator -8.1, L major viab 98.9* and Hsp70 act 0.3.
For COc1ccc(S(=O)(=O)NNC(=O)C2COc3ccccc3O2)cc1[N+](=O)[O-] (stereo not given) the results were T cruzi inh 17.2, HSF1 inh 2.0 and HSF1 activator -2.7.
For CC(=O)N1CCN(c2nnc(-c3ccc(C)cc3)c3ccccc23)CC1 the results were T cruzi inh -7.3, HSF1 inh 8.2 and HSF1 activator -10.0.
`Cc1ccc(-c2nnc(Nc3ccccc3)c3ccccc23)cc1S(=O)(=O)NCC1CCCO1` (stereo not given) gave T cruzi inh 24.8, HSF1 inh -0.2, HSF1 activator 7.2, L major viab 80.3* and Hsp70 act -0.2.
For NC(=O)[C@@H]1CCCNc2c(F)cc([N+](=O)[O-])cc2C(=O)N[C@@H](CCC(=O)O)C(=O)N[C@@H](CO)C(=O)N1 the results were T cruzi inh -28.5, HSF1 inh -1.3, HSF1 activator 10.1, L major viab -5.5 and Hsp70 act 0.9.

Source: PubChem
